Measured values taken from ChEMBL document CHEMBL1121711, “Novel peptidoaminobenzophenones, terminal N-substituted peptidoaminobenzophenones, and N-(acylglycyl)aminobenzophenones as open-ring derivatives of benzodiazepines” (J Med Chem, 1981).

Experiments:
Mus musculus [1] = test: Compound was tested for antagonism of pentylenetetrazole-induced convulsion in mice by oral administration.; assay type: functional
How it was run: (§1)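 Compounds given orally as an aqueous arabic gum suspension to groups of five mice; 60 min after dosing, pentylenetetrazole 125 mg/kg given subcutaneously. Animals observed 2 h for convulsion and death; dose protecting 50% (ED50) estimated graphically.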

Mus musculus [2] = test: Muscle relaxation activity using the rotarod performance test in mice by oral administration.; assay type: functional
How it was run: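 Groups of five mice dosed orally with compound suspended in aqueous arabic gum. At 60 min post-dose each mouse placed on a 3 cm diameter wooden rod turning at 5 rpm; falls within 2 min counted. ED50 estimated graphically.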

Mus musculus [3] = test: Antagonism of pentylenetetrazole-induced convulsion in mice by oral administration.; assay type: functional; how it was run: as §1
[4] = Acute toxicity expressed as LD50 in mice after oral administration.; assay type: organism-based; details: mouse, in vivo
How it was run: (§2)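 Mice dosed orally as a suspension in aqueous arabic gum, groups of one to three animals; acute toxicity judged on day 7 after dosing. Values for the three reference benzodiazepines derived by the probit method.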

[5] = Acute toxicity of compound expressed as LD50 was measured in mice after oral administration.; assay type: organism-based; details: mouse, in vivo; how it was run: as §2

Compound	ED50 (Mus musculus [1]) [mg/kg]	ED50 (Mus musculus [2]) [mg/kg]	ED50 (Mus musculus [3]) [mg/kg]	LD50 [4] [mg/kg]	LD50 [5] [mg/kg]
CN(C(=O)CNC(=O)CN)c1ccc([N+](=O)[O-])cc1C(=O)c1ccccc1Cl	0.32	10			
CCCCCC(=O)NCC(=O)N(C)c1ccc(Cl)cc1C(=O)c1ccccc1Cl		90	1.9	> 1000	
CCCCCCCCCCCCCCCC(=O)NCC(=O)N(C)c1ccc(Cl)cc1C(=O)c1ccccc1Cl		> 100	> 100		> 1000
NCC(=O)NCC(=O)Nc1ccc([N+](=O)[O-])cc1C(=O)c1ccccc1Cl		63.9	2.64		750
CC(NC(=O)CN)C(=O)N(C)c1ccc(Cl)cc1C(=O)c1ccccc1Cl (stereo not given)		8.5	0.47	750	
CCCC(=O)NCC(=O)N(C)c1ccc(Cl)cc1C(=O)c1ccccc1Cl		55.2	0.98	> 1000	
CN(C(=O)CNC(=O)c1ccccc1)c1ccc(Cl)cc1C(=O)c1ccccc1		> 100	7.6	> 1000	
CN(C(=O)CNC(=O)c1ccccc1)c1ccc(Cl)cc1C(=O)c1ccccc1Cl		> 100	2.9	> 1000	
CNCC(=O)NCC(=O)N(C)c1ccc(Cl)cc1C(=O)c1ccccc1Cl	1.55			> 1000	
CN(C(=O)CNC(=O)CN1CCC(O)(c2ccc(Cl)cc2)CC1)c1ccc(Cl)cc1C(=O)c1ccccc1Cl		> 100	27	> 1000	
CC(=O)NCC(=O)N(C)c1ccc(Cl)cc1C(=O)c1ccccc1Cl		58	2.3	> 1000	
CCCCCCC(=O)NCC(=O)N(C)c1ccc(Cl)cc1C(=O)c1ccccc1Cl		70	1.9	> 1000	
CN(C)CC(=O)NCC(=O)N(C)c1ccc(Cl)cc1C(=O)c1ccccc1Cl		26	2.6	> 1000	
NCC(=O)NCC(=O)Nc1ccc([N+](=O)[O-])cc1C(=O)c1ccccc1		24.8	4.82	> 1000	
CN(C(=O)CNC(=O)CN1CCN(c2ccccc2)CC1)c1ccc(Cl)cc1C(=O)c1ccccc1Cl		> 100	75	> 1000	
CC(C)NCC(=O)NCC(=O)N(C)c1ccc(Cl)cc1C(=O)c1ccccc1Cl		13	1	750	

Compound	ED50 (Mus musculus [1]) [mg/kg]	ED50 (Mus musculus [2]) [mg/kg]	ED50 (Mus musculus [3]) [mg/kg]	LD50 [4] [mg/kg]	LD50 [5] [mg/kg]
CN1CCN(CC(=O)NCC(=O)N(C)c2ccc(Cl)cc2C(=O)c2ccccc2Cl)CC1		> 100	59	> 1000	
CN(C(=O)CNC(=O)CN1CCOCC1)c1ccc(Cl)cc1C(=O)c1ccccc1Cl		> 100	14	> 1000	
CC(C)C(=O)NCC(=O)N(C)c1ccc(Cl)cc1C(=O)c1ccccc1Cl		> 100	6	> 1000	
CN(C(=O)CNC(=O)Cc1ccccc1)c1ccc(Cl)cc1C(=O)c1ccccc1Cl		> 100	35	> 1000	
NC(C(=O)NCC(=O)Nc1ccc(Cl)cc1C(=O)c1ccccc1)c1ccccc1 (stereo not given)		> 100	28	> 1000	
CCCCC(=O)NCC(=O)N(C)c1ccc(Cl)cc1C(=O)c1ccccc1Cl		90	1.3	> 1000	
CC(=O)NCC(=O)Nc1ccc(Cl)cc1C(=O)c1ccccc1Cl		> 100	> 100	> 1000	
CN(C(=O)CNC(=O)CNCCc1ccccc1)c1ccc(Cl)cc1C(=O)c1ccccc1Cl		86	1.6	> 1000	
CN(C(=O)CNC(=O)CN)c1ccc([N+](=O)[O-])cc1C(=O)c1ccccc1	0.28	2.94			
CN(C(=O)CNC(=O)CN1CCCCC1)c1ccc(Cl)cc1C(=O)c1ccccc1Cl		> 100	7.5	> 1000	
CCN(CC)CC(=O)NCC(=O)N(C)c1ccc(Cl)cc1C(=O)c1ccccc1Cl		34	2.2	> 1000	
CCC(=O)NCC(=O)N(C)c1ccc(Cl)cc1C(=O)c1ccccc1Cl		36	1.4	> 1000	
CC(=O)NCC(=O)Nc1ccc(Cl)cc1C(=O)c1ccccc1		> 100	37	> 1000	
CNC1=Nc2ccc(Cl)cc2C(c2ccccc2)=[N+]([O-])C1 [CHLORDIAZEPOXIDE]				1080	
CN(C(=O)CNC(=O)CN)c1ccc(Cl)cc1C(=O)c1ccccc1Cl [LORZAFONE ANHYDROUS]		27.7	0.58	> 1000	
O=C1CN=C(c2ccccc2)c2cc([N+](=O)[O-])ccc2N1 [NITRAZEPAM]		4.25	0.23		
